Experimental data: ChEMBL document CHEMBL2169863, “Discovery, structure-activity relationship, and biological evaluation of noninhibitory small molecule chaperones of glucocerebrosidase” (J Med Chem, 2012)
Residue numbers refer to the chain shown, from its start. The source made the active and inactive calls. The calls are words filed in the database; no cut-off is given here.

Assays:
Liver [1] = experiment: Ratio of AUClast in liver to AUClast in plasma in C57BL/6 mouse at 50 mg/kg, ip; type: ADME, organism-based; set-up: dose 50 mg/kg, route intraperitoneal; conditions: other tissue
How it was run: (§1)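 Male C57BL/6 mice, 18−26 g, given a single ip dose of 50 mpk in 20% PEG 400 + 80% (20% HP-β-CD). Plasma, brain and liver were sampled, and brain and liver were homogenized in 3 volumes of PBS pH 7.4 (dilution factor 4). Analysis was by LC−MS/MS. Mean profiles N = 3.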

[2] = Cytotoxicity against human dermal fibroblasts expressing GCase N370S/N370S mutant at 5 uM after 6 days; type: cell-based; conditions: fibroblast, 144 h
How it was run: (§2)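 Fibroblasts of the stated genotype were seeded at 5000 cells/well. After 1 day they were switched to OPTI-MEM with 5% FBS and treated 6 days with compound. Viability was read by CellTiter-Glo luminescence on a parallel plate.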

Caco-2 = experiment: Apparent permeability of the compound from basal to apical side of human Caco2 cells after 2 hrs; type: ADME, cell-based; conditions: caco-2, 2 h
How it was run: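 Caco-2 monolayers were grown 3 weeks, with integrity checked by Lucifer yellow. Compound was added apically (pH 6.5 HBSS/HEPES/glucose buffer) or basolaterally (pH 7.4) and incubated 2 h. Transfer was quantified by LC−MS/MS and expressed as P_app. Efflux ratio is P_app B→A over A→B.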

[3] = tested on: T1, Lysosomal acid glucosylceramidase (Homo sapiens), P04062 [N409S]; experiment: Activation of glucocerebrosidase N370S mutant using 4-methylumbelliferone-beta-Glc as substrate incubated for 5 mins prior to substrate addition measured after 30 to 45 mins by HPLC analysis
T1 sequence (whole entry): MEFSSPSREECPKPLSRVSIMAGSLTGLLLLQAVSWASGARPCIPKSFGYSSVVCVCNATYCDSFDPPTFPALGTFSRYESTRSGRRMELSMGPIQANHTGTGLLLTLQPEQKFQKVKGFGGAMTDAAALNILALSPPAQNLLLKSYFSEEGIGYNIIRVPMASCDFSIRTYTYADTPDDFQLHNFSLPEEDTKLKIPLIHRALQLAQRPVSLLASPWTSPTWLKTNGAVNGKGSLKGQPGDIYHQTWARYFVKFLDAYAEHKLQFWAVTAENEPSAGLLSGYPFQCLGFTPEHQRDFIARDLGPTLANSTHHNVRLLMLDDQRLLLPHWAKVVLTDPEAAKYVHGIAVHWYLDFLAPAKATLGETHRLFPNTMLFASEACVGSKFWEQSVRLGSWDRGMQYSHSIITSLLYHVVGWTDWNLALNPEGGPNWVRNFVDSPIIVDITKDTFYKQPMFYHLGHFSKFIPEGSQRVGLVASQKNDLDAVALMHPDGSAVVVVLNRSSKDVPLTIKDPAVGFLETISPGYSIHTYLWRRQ
How it was run: (§3)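 N370S/N370S patient spleen homogenate at 140 μg/well. Compound was tested at 9 concentrations, 1:2 dilutions from 50 μM. Substrate was 2 mM 4MU-Glc or the C12-BODIPY substrate at 25 μM; other conditions as the plate assay. Stopped reactions were separated on C18 HPLC with fluorescence detection: 4MU at 365/440 nm, C12-BODIPY-Cer at 506/540 nm.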

Plasma [4] = experiment: Cmax in C57BL/6 mouse plasma at 50 mg/kg, ip; type: ADME, organism-based; set-up: dose 50 mg/kg, route intraperitoneal; conditions: in vivo; how it was run: as §1
Liver [5] = experiment: AUC (infinity) in C57BL/6 mouse liver at 50 mg/kg, ip; type: ADME, organism-based; set-up: time infinity, dose 50 mg/kg, route intraperitoneal; conditions: in vivo; how it was run: as §1
[6] = Cytotoxicity against human dermal fibroblasts expressing GCase L444P/L444P mutant at 5 uM after 6 days; type: cell-based; conditions: fibroblast, 144 h; how it was run: as §2
[7] = Cytotoxicity against human dermal fibroblasts expressing wild type GCase at 5 uM after 6 days; type: cell-based; conditions: fibroblast, 144 h; how it was run: as §2
[8] = Ratio of AUClast in brain to AUClast in plasma in C57BL/6 mouse at 50 mg/kg, ip; type: ADME, organism-based; set-up: dose 50 mg/kg, route intraperitoneal; how it was run: as §1
Liver [9] = experiment: AUClast in C57BL/6 mouse liver at 50 mg/kg, ip; type: ADME, organism-based; set-up: time 0 - last, dose 50 mg/kg, route intraperitoneal; conditions: in vivo; how it was run: as §1
[10] = tested on: T1, Lysosomal acid glucosylceramidase (Homo sapiens), P04062 [N409S]; experiment: Activation of glucocerebrosidase N370S mutant in Gaucher patient spleen homogenates using 4-methylumbelliferone-Glc as substrate assessed as half-maximal activation concentration incubated for 5 mins prior to substrate addition measured after 30 to 45 mins by fluorimetric analysis; type: tissue-based
How it was run: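 Spleen homogenate (27 μg final) in pH 5 citrate/phosphate buffer with KCl, NaCl, MgCl₂ and 0.01% Tween-20. Compound was titrated 0.5 nM to 58 μM and preincubated 5 min at room temperature. Reaction used 1 mM 4MU-Glc for 30−45 min at 37 °C and was stopped with NaOH/glycine pH 10. Read-out was fluorescence at Ex 365/Em 440 nm. AC₅₀ is the average of N = 2.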

[11] = tested on: T1, Lysosomal acid glucosylceramidase (Homo sapiens), P04062 [N409S]; experiment: Activation of glucocerebrosidase N370S mutant using C12-BODIPY-GlcCer as substrate assessed as half-maximal activation concentration incubated for 5 mins prior to substrate addition measured after 30 to 45 mins by HPLC analysis; how it was run: as §3
[12] = target: T2, Lysosomal acid glucosylceramidase (Homo sapiens, UniProt P04062); experiment: (§4) Binding affinity to NT-647 labeled glucocerebrosidase by microscale thermophoretic analysis; conditions: read-out: Kd(app)
T2 sequence (P04062 whole entry): T1 sequence (whole entry) with S409N
How it was run: (§5)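 NT-647-labeled glucocerebrosidase at ~20 nM in 50 mM phosphate pH 7.2, 0.05% Tween-20. It was mixed 1:1 with a 16-point DMSO dilution series and incubated 15 min at room temperature before capillary microscale thermophoresis. Apparent K_d was taken from the dose-dependent fluorescence change.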

[13] = target: T3, Lysosomal acid glucosylceramidase (Homo sapiens) (UniProt P04062); experiment: as §4; how it was run: as §5
T3 sequence (whole entry): T1 sequence (whole entry) with S409N

Brain = experiment: Tmax in C57BL/6 mouse brain at 50 mg/kg, ip; type: ADME, organism-based; set-up: dose 50 mg/kg, route intraperitoneal; conditions: in vivo; how it was run: as §1
Plasma [14] = experiment: Half life in C57BL/6 mouse plasma at 50 mg/kg, ip; type: ADME, organism-based; set-up: dose 50 mg/kg, route intraperitoneal; conditions: in vivo; how it was run: as §1

Ratio AUC (Liver [1]): 12512%
Papp (Caco-2): 2 ×10⁻⁶ cm/s
Activity [3]: Dose-dependent effect
Cmax (Plasma [4]): 1030 nM
AUC (Liver [5]): 105000 ng·h/mL
Ratio AUC [8]: 290%
AUClast (Liver [9]): 54300 ng·h/mL
Activity [10]: 0.36 µM
Activity [11]: inactive
Kd [12]: 9 µM
Activity [13]: Dose-dependent effect
Tmax (Brain): 0.25 h
t1/2 (Plasma [14]): 19.3 h
SMILES: C#Cc1ccc(NC(=O)c2cnn3c(C)cc(C)nc23)cc1
Activity [2]: Non-toxic
Activity [6]: Non-toxic
Activity [7]: Non-toxic
